Series [1] in a line: Induction of tubulin polymerization by DAPI fluorescence method. The settings on record: read-out: I50. In a few lines:
(§1)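 Microplate assay in PMEG buffer (100 mM PIPES, 1 mM MgSO₄, 2 mM EGTA, 0.1 mM GTP, pH 6.9) containing ligand; DAPI final 10 µM, tubulin final 5 µM. Fluorescence followed at 37 °C, excitation 360/40 nm, emission 460/40 nm. Change in fluorescence normalized to the curve of 10 µM paclitaxel standard. Samples in duplicate, triplicate or quadruplicate; concentrations over 2 orders of magnitude tested.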

A further series relates to A2780. As to the kind of experiment: Cytotoxicity against human A2780 cells. The format is functional, cell-based.
Series [2] is described as follows: Octanol-water partition coefficient, log P in 0.1 N aqueous HCl. The format is physicochemical. In a few lines: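 Compound partitioned between 1-octanol and 0.1 N aqueous HCl with vigorous shaking for 1 h.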
The nature of series [3]: Induction of tubulin polymerization at 1 uM by DAPI fluorescence method relative to control. The method in brief: as §1
A short description of series [4]: Induction of tubulin polymerization at 0.1 uM by DAPI fluorescence method relative to control. The method in brief: as §1
A short description of series [5]: Induction of tubulin polymerization at 10 uM by DAPI fluorescence method relative to control. In a few lines: as §1

pIC50: −log10 of the molar value. In brackets after ≈: the same amount, converted by molar mass.

On to `CC(=O)O[C@@]12CO[C@@H]1C[C@H](OC(=O)CN1CCCCC1)[C@@]1(C)C(=O)[C@H](O)C3=C(C)[C@@H](OC(=O)[C@H](O)[C@@H](NC(=O)c4ccccc4)c4ccccc4)C[C@@](O)([C@@H](OC(=O)c4ccccc4)[C@H]21)C3(C)C`, for which, in series [1], the pIC50 is 5.99. Besides, inhibition in the series on A2780 was half-maximal at 0.18 µg/mL (≈ 0.192 µM) (IC50).
In the case of `CC(=O)O[C@@]12CO[C@@H]1C[C@H](OC(=O)CN1CCN(Cc3ccc4c(c3)OCO4)CC1)[C@@]1(C)C(=O)[C@H](O)C3=C(C)[C@@H](OC(=O)[C@H](O)[C@@H](NC(=O)c4ccccc4)c4ccccc4)C[C@@](O)([C@@H](OC(=O)c4ccccc4)[C@H]21)C3(C)C`, the pIC50 in series [1] was 5.11. In addition, the IC50 – broadly, the concentration that inhibits the measured activity by half – in the series with A2780 is 0.02 µg/mL (≈ 0.0187 µM).
Regarding `CC(=O)O[C@@]12CO[C@@H]1C[C@H](OC(=O)CN1CCOCC1)[C@@]1(C)C(=O)[C@H](O)C3=C(C)[C@@H](OC(=O)[C@H](O)[C@@H](NC(=O)c4ccccc4)c4ccccc4)C[C@@](O)([C@@H](OC(=O)c4ccccc4)[C@H]21)C3(C)C`, in series [1], the pIC50 is 5.89. Further, the IC50 with A2780 was 0.2 µg/mL (≈ 0.213 µM).
For the compound `CC(=O)O[C@@]12CO[C@@H]1C[C@H](OC(=O)CN1CCN(c3ccc(C(C)=O)cc3)CC1)[C@@]1(C)C(=O)[C@H](O)C3=C(C)[C@@H](OC(=O)[C@H](O)[C@@H](NC(=O)c4ccccc4)c4ccccc4)C[C@@](O)([C@@H](OC(=O)c4ccccc4)[C@H]21)C3(C)C`, in series [1], the pIC50 was 5.36. This compound also gave an IC50 with A2780 of 0.9 µg/mL (≈ 0.852 µM).
Turning to `CC(=O)O[C@@]12CO[C@@H]1C[C@H](OC(=O)CN1CCN(c3ccccn3)CC1)[C@@]1(C)C(=O)[C@H](O)C3=C(C)[C@@H](OC(=O)[C@H](O)[C@@H](NC(=O)c4ccccc4)c4ccccc4)C[C@@](O)([C@@H](OC(=O)c4ccccc4)[C@H]21)C3(C)C`, in series [2], the logP (commonly a log measure of how a compound divides between an organic and an aqueous phase) is 0.155. Further, in series [1], the pIC50 is 5.78. In the series on A2780, this compound gave a concentration for half-maximal inhibition (IC50) of 0.014 µg/mL (≈ 0.0138 µM).
With `CC(=O)O[C@H]1C(=O)[C@@]2(C)[C@H]([C@H](OC(=O)c3ccccc3)[C@]3(O)C[C@H](OC(=O)[C@H](O)[C@@H](NC(=O)c4ccccc4)c4ccccc4)C(C)=C1C3(C)C)[C@]1(OC(C)=O)CO[C@@H]1C[C@@H]2O` [PACLITAXEL], the values for the Activity in series [3], in series [4] and in series [5] were 66%, 2.3% and 100%, respectively. Moreover, the log partition coefficient (logP) in series [2] came to 0.017. Also, in series [1], the pIC50 was 6.26. For the same compound, in the series on A2780, the IC50 came to 0.136 µg/mL (≈ 0.159 µM).
Take `CC(=O)O[C@@]12CO[C@@H]1C[C@H](OC(=O)CN1CCN(C)CC1)[C@@]1(C)C(=O)[C@H](O)C3=C(C)[C@@H](OC(=O)[C@H](O)[C@@H](NC(=O)c4ccccc4)c4ccccc4)C[C@@](O)([C@@H](OC(=O)c4ccccc4)[C@H]21)C3(C)C`: the pIC50 in series [1] was 6.23. The IC50 in the series with A2780 came out at 0.67 µg/mL (≈ 0.704 µM).

The values above are taken from ChEMBL document CHEMBL1156410, “Design and synthesis of a combinatorial chemistry library of 7-acyl, 10-acyl, and 7,10-diacyl analogues of paclitaxel (taxol) using solid phase synthesis” (J Nat Prod, 2002).
